MrgX1 allo act: allosterically activates human MrgX1 receptor signaling; MrgX1-HEK293, Fluo-4 calcium flux, FDSS; active compounds read high; Q96LB2; 310,000 compounds, 0.63% hits; B-score at 10 µM; AID 588675;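 active = plate-corrected calcium response at least 3 library SD above typical, normal starting fluorescence, not activating the receptor alone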;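 also: compound read alongside a low EC10 to EC30 dose of BAM8-22 agonist; peak minus trough fluorescence over baseline measured at the second addition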
Target sequence (Q96LB2 whole entry, looked up): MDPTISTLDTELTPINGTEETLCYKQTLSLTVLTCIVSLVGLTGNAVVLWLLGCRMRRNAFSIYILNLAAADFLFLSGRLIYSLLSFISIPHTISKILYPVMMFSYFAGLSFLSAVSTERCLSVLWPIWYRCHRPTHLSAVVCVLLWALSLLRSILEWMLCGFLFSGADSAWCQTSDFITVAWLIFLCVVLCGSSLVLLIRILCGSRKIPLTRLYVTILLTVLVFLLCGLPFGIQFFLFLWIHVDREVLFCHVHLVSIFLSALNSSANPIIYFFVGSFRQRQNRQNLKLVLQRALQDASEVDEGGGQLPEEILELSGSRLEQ
RGS4 act: potentiators or activators of RGS4; HEK293 M3R/inducible RGS4, carbachol calcium flux Fluo4; active compounds read low; B-score at 10 µM; 310,000 compounds, 0.92% hits; AID 463111;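 active = B-score of the integrated calcium signal more than 4 SD below the library mean, with starting fluorescence not abnormally high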;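 also: negative B-score means reduced calcium response which marks RGS4 activation or potentiation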
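Also added: carbachol at ECmax as muscarinic agonist stimulus; Assay system: HEK293 cells with stable M3R and inducible RGS4; Timing: overnight RGS4 induction, 30 min dye load 37 °C, 20 min compound RT; Measured by: Fluo4-AM (2 µM) calcium-flux fluorescence, kinetic read.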
MrgX1 ag: human MrgX1 receptor agonism, primary screen; B-score at 10 µM; 310,000 compounds, 0.44% hits; AID 588627; Q96LB2; MrgX1-HEK293 cells, Fluo-4 calcium fluorescence, agonist mode; active compounds read high;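 active = calcium response B-score plate-corrected fluorescence ratio at least 3 library SD, with starting fluorescence B-score inside 5 SD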
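Test system: HEK293 cells stably expressing human MrgX1 receptor; amount: 15,000 cells per well; doses: compound delivered in addition one of three; times: overnight plating before 1 h dye loading; detection: Fluo-4 NW calcium-flux fluorescence, kinetic read; read-out basis: B-scored fluorescence response ratio; controls: positive and negative controls per plate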
RGS4 inh: human RGS4 inhibition; P49798; HEK293 M3R/RGS4 inducible, Fluo-4 calcium flux; active compounds read high; triggered by carbachol at its EC20; B-score at 10 µM; 310,000 compounds, 0.45% hits; AID 463165;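 active = B-score, a plate-corrected calcium signal, over three deviations above library mean, with baseline fluorescence within five deviations of library mean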;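 also: RGS4 expression induced by doxycycline in cells with stable M3 receptor; B-score is computed from the integrated fluorescence ratio over baseline after carbachol; higher B-score means a larger calcium signal and so more RGS4 inhibition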
Target sequence (P49798 whole entry, looked up): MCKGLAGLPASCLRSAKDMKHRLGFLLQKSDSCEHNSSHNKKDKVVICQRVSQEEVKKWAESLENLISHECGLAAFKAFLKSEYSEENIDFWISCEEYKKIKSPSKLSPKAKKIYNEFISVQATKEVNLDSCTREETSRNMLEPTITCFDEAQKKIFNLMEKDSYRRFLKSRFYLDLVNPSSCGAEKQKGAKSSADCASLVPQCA
MrgX1 antagonist: blocks BAM8-22 activation of human MrgX1 receptor; MRGX1-HEK293 calcium flux, Fluo-4, BAM8-22 antagonism; active compounds read low; B-score at 10 µM; 310,000 compounds, 1.3% hits;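 active = calcium-response B-score plate-corrected more than 3 library SD below zero, starting fluorescence within 5 deviations, no agonist response on first addition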;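 also: peak minus trough fluorescence over baseline after final BAM8-22 challenge near maximal dose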
RGS4 inh valid: RGS4 inhibitor validation; shares compounds with RGS4 inh; HEK293 M3R/RGS4, carbachol calcium Fluo-4 fluorescence; carbachol added at its EC20; 0 = buffer wells, 100 = carbachol control; calcium response, % at 10 µM; 1,700 compounds, 65% hits; AID 492999;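 active = duplicate-averaged calcium response above the buffer-only control mean plus 5 SD of those controls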;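 also: integrated fluorescence ratio F max minus min over baseline F0; higher response in RGS4-induced cells means RGS4 inhibition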
M3R Ca ctr: checks RGS4 inhibitor effects in non-induced HEK293 M3R cells. 1,900 compounds, 20% hits. carbachol calcium Fluo-4; submaximal (EC20) carbachol stimulus; buffer wells 0%, carbachol control wells 100%. shares compounds with RGS4 inh. activity (percent), % at 10 µM. AID 493000; call rule not given here;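 also: RGS4 induction absent so cells express M3R without RGS4; higher means more calcium signal and flags a non-specific hit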
M3R basal Ca ctr: second RGS4 inhibitor counter-screen in uninduced cells lacking carbachol. shares compounds with RGS4 inh. HEK293 M3R/RGS4 non-induced, Fluo-4 calcium, no carbachol; normalised: buffer wells 0%, carbachol wells 100%. calcium response (agonist-mode artifact), % at 10 µM. 1,900 compounds, 22% hits. AID 493001;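 active = duplicate-averaged calcium rise in uninduced cells above buffer wells' mean plus 5 SD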
The depositor's hits bear a star; i = inactive; x = no result given. Most compounds without a hit are left out; they make up all but 3.5% or so of the library.

SMILES | MrgX1 allo act | RGS4 act | MrgX1 ag | RGS4 inh | MrgX1 antagonist | RGS4 inh valid | M3R Ca ctr | M3R basal Ca ctr
O=c1[nH]c(NCCCO)nc2c1C1(CCCC1)Cc1ccccc1-2 | i | i | i | 7.3* | i | 31%* | i | 30%*
CCOCCCNC(=O)/C(C#N)=C/c1ccc(Cl)c([N+](=O)[O-])c1 | i | i | i | 11* | i | 34%* | i | i
S=C1NC[C@H](Cc2ccccc2)N1CCCCC1CCCCC1 | i | i | i | i | i | i | i | i
O=C(COc1ccc([N+](=O)[O-])cc1)NCCC1=CCCCC1 | i | i | i | 5* | i | i | i | i
CSc1ncccc1C(=O)NCCc1ccccc1F | i | i | i | i | i | x | x | x
CCc1sc(NC(C)=O)nc1-c1ccccc1 | i | i | i | i | i | x | x | x
Cn1ncc(S(=O)(=O)Cc2ccccc2)c(Cl)c1=O | i | i | i | 26* | i | 42%* | i | i
O=Nc1c(O)n(Cc2cccc(Cl)c2)c2ccccc12 | i | i | i | 6.4* | i | 16%* | 37%* | i
O=C(CCN1C(=O)c2cccc3cccc(c23)C1=O)Nc1ccccc1 | i | i | i | i | i | x | x | x
O=c1c2ccccc2nc2c3ccccc3c(NCc3cccnc3)nn12 | i | i | i | i | i | x | x | x
Cc1cccc(-n2ccc(=O)c(C(=O)Nc3ccc(S(=O)(=O)Nc4onc(C)c4C)cc3)n2)c1 | i | i | i | 4.7* | i | 7.0%* | i | i
CC(=O)Nc1ccc(-c2csc(NC(=O)C3=COCCO3)n2)cc1 | i | i | i | i | i | x | x | x
C=CCN1C(=O)/C(=C/c2ccc(OCC(=O)O)cc2)S/C1=N/c1nccs1 | i | i | i | i | i | x | x | x
CNC(=O)c1nnsc1S(=O)c1ccc(Cl)cc1 (centres undefined) | x | i | x | 7.3* | x | 30%* | i | 14%*
COc1ccc(/C=C/C(=O)c2c(O)ccc3c(C)cc(=O)oc23)cc1 | i | i | i | i | i | i | i | i
CC1CCC(NS(=O)(=O)c2ccc(N3CCCC3=O)cc2)CC1 (centres undefined) | i | i | i | i | i | x | x | x
O=C1c2ccccc2S(=O)(=O)c2cc(C(=O)N3CCC(C(=O)N4CCCCC4)CC3)ccc21 | i | i | i | i | i | x | x | x
COc1ccc(N(Cc2cc3ccc(C)cc3[nH]c2=O)C(=O)c2ccco2)cc1 | i | i | i | i | i | i | i | i
O=c1[nH][nH]c(-c2ccccc2O)c1C(C[N+](=O)[O-])c1ccc(Cl)cc1Cl (centres undefined) | i | i | i | 6.2* | i | i | i | i
CC1CCN(c2c(NCC3CCC(C(=O)NCCc4ccccc4)CC3)c(=O)c2=O)CC1 (centres undefined) | i | i | i | i | i | x | i | i
CN1CCC(=NOc2ccc([N+](=O)[O-])cc2)CC1 | i | i | i | i | i | x | x | x
CN(C)CCN(Cc1ccccc1)c1ccnc(N(C)C)c1C#N | i | i | i | i | i | x | x | x
CCc1sc(C(C2C(=O)CC(C)(C)CC2=O)C2C(=O)CC(C)(C)CC2=O)cc1[N+](=O)[O-] | i | i | 52* | 30* | i | 30%* | i | 121%*
CC(Oc1ccccc1)C(=O)N=C1SC2CS(=O)(=O)CC2N1c1ccc(F)cc1 (centres undefined) | i | i | i | i | i | x | x | x
O=C(Cc1ccccc1[N+](=O)[O-])N/N=C/c1cccnc1 | i | i | i | i | i | x | x | x
SMILES | MrgX1 allo act | RGS4 act | MrgX1 ag | RGS4 inh | MrgX1 antagonist | RGS4 inh valid | M3R Ca ctr | M3R basal Ca ctr
CCc1ccc(S(=O)(=O)Nc2ccc(O)c3ccccc23)cc1 | i | i | i | 4.7* | i | 10%* | i | i
COc1ccc(-c2c(=O)n(OC)c3ccccc3[n+]2[O-])cc1OC | i | i | i | 7.2* | i | i | i | i
Cc1ccc2cc(/C=C/C(=O)c3ccco3)c(Cl)nc2c1 | i | i | i | 6* | i | i | 39%* | i
C[C@]12C(=O)N(c3ccc(Cl)cc3)C(=O)N1[C@H]1c3ccccc3OC[C@@H]1[C@H]2c1ccccc1 | i | i | i | i | i | i | i | i
C=CCNc1nnc(SC2CC(=O)N(c3ccc(OC)cc3)C2=O)s1 (centres undefined) | i | i | i | 5.7* | i | 9.0%* | i | i
OCC1CCCCN1C(=S)Nc1cccc(Cl)c1 (centres undefined) | i | i | i | i | i | x | x | x
CSCCC(NS(=O)(=O)c1ccc(C)cc1)C(=O)NC1CCCCC1 (centres undefined) | i | i | i | i | i | i | i | i
CN(C)c1ccc(/C=C(\NC(=O)c2ccccc2)C(=O)NCc2cccnc2)cc1 | i | i | i | i | i | i | i | i
CCSc1nnc(NC(=O)[C@@H](NC(=O)c2ccccc2F)C(C)C)s1 | i | i | i | i | i | x | x | x
CCn1c(N2CCN(Cc3ccc([N+](=O)[O-])cc3)CC2)nc2ccccc21 | i | i | i | i | i | x | x | x
Cc1nn2c(-c3ccccc3)ccnc2c1Br | i | i | i | i | i | i | i | i
CCCCCCOc1ccc(/C(C)=N/NC2=NCCN2)cc1[N+](=O)[O-] | i | i | i | i | i | x | x | x

Screening results: PubChem, Johns Hopkins Ion Channel Center
